Measurements as given in ChEMBL document CHEMBL1828519, “Tricyclic thiazolopyrazole derivatives as metabotropic glutamate receptor 4 positive allosteric modulators” (J Med Chem, 2011).
In brackets after ≈: the same amount, converted by molar mass.

What was measured:
[1] = Kinetic solubility of the compound at pH 7.4 at room temperature; assay type: physicochemical; details: buffer, read-out: Kinetic_solubility
Outline: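 Kinetic solubility measured from DMSO stock solutions at room temperature. Assay run at the pH named in each line.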

[2] = molecular target: T1, Metabotropic glutamate receptor 4 (Homo sapiens, UniProt Q14833); assay: Positive allosteric modulation of human mGlu4 receptor expressed in BHK cells assessed as potentiation of glutamate-induced calcium mobilization after 1 hr by FLIPR assay; assay type: functional, cell-based
Outline: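 Stable BHK line co-expressing human mGlu4 and murine Gα15, plated on poly-D-lysine 24 h ahead. Cells loaded 1 h at 37 °C, 5% CO2 with Calcium 3 dye in HBSS/20 mM HEPES pH 7.4, 0.1% BSA, 2.5 mM probenecid. Test agent added with an EC20 glutamate challenge. Peak fluorescence change read by FLIPR and fitted to the Hill equation. At least two independent runs in duplicate, means reported.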

[3] = Apparent permeability of the compound by PAMPA assay; assay type: ADME
Outline: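 Passive permeability measured in a PAMPA assay.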

[4] = molecular target: T1, Metabotropic glutamate receptor 4; assay: Positive allosteric modulation of human mGlu4 receptor expressed in BHK cells assessed as potentiation of glutamate-induced response after 1 hr by FLIPR assay relative to glutamate; assay type: cell-based
Outline: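 BHK cells stably co-expressing human mGlu4 and murine G-protein […], grown in DMEM at 37 °C, 5% CO₂. Cells seeded 24 h before assay, then loaded with Calcium 3 no-wash dye in HBSS/HEPES pH 7.4 with 0.1% BSA and 2.5 mM probenecid for 1 h at 37 °C. FLIPR calcium read after stimulation with EC₂₀ glutamate plus compound. Emax is percent of maximal glutamate response. Mean of ≥2 independent duplicate experiments.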

[5] = Intrinsic clearance in human microsomes; assay type: ADME, Microsome
Outline: (§1)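 Intrinsic clearance measured in rat and human liver microsomes. Hepatic blood flow references given as 20 mL/min for rat and 1.5 L/min for human.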

[6] = Intrinsic clearance in rat microsomes; assay type: ADME, Microsome; outline: as §1
[7] = Plasma protein binding in human; assay type: ADME, cell-free; details: read-out: PPB (converted)
[8] = Plasma protein binding in rat; assay type: ADME, cell-free; details: read-out: PPB (converted)

T1 sequence (Q14833 whole entry): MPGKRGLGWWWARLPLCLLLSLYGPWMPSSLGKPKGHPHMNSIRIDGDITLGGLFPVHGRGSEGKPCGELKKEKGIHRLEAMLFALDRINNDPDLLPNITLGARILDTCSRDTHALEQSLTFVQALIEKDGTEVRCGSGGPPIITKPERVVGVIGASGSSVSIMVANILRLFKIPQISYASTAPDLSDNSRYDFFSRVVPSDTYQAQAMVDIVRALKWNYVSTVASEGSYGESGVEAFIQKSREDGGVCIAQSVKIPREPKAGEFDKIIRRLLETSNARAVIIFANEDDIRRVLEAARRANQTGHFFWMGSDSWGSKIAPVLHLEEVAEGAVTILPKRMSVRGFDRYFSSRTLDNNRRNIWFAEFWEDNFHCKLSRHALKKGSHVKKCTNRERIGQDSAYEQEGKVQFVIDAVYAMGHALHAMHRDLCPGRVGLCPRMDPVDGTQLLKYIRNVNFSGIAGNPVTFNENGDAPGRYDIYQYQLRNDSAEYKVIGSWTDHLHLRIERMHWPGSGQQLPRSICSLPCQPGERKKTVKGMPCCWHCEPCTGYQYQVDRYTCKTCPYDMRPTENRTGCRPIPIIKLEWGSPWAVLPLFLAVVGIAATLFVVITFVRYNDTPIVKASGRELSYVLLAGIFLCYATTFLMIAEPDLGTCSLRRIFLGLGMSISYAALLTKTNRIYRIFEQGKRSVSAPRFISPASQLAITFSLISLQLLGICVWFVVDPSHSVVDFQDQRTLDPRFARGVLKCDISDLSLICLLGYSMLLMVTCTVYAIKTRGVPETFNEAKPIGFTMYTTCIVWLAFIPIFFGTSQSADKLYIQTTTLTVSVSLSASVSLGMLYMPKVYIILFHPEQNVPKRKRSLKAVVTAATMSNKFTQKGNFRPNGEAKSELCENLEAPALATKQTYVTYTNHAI

Row | Compound | solubility kinetic [1] [µM] | EC50 [2] [nM] | Papp [3] [×10⁻⁶ cm/s] | Emax [4] [%] | other results
1 | Fc1cccc(Nc2nc3c(s2)CCCc2[nH]ncc2-3)n1 | 0.2 (≈ 0.0603 µg/mL) | 105 | 0.1 | – | –
2 | Cc1ccc(N2C(=O)c3ccccc3NC2C(C)c2ccccc2)cc1 (stereo not given) | – | – | – | 129 | –
3 | c1cc(Nc2nc3c(s2)CCCc2n[nH]cc2-3)nc(N2CCCC2)c1 | – | – | – | 14 | –
4 | c1[nH]nc2c1-c1nc(NC3CCCCC3)sc1CCC2 | < 0.1 | 1300 | 2.8 | 150 | –
5 | c1cc(Nc2nc3c(s2)CCCc2n[nH]cc2-3)n[nH]1 | – | – | – | 140 | –
6 | c1cnc(Nc2nc3c(s2)CCCc2n[nH]cc2-3)nc1 | – | – | – | 160 | –
7 | c1csc(Nc2nc3c(s2)CCCc2n[nH]cc2-3)n1 | – | > 10000 | – | 35 | –
8 | CCNc1cccc(Nc2nc3c(s2)CCCc2n[nH]cc2-3)n1 | 0.9 (≈ 0.294 µg/mL) | 600 | 3.1 | 63 | –
9 | c1ccc(Nc2nc3c(s2)CCc2[nH]ncc2-3)cc1 | < 0.1 | 2200 | < 0.1 | – | –
10 | Cc1cc(C)nc(Nc2nc3c(s2)CCc2n[nH]cc2-3)c1 | – | – | – | 11 | –
11 | Fc1ccc(Nc2nc3c(s2)CCCc2[nH]ncc2-3)nc1 | < 0.1 | 750 | 0.3 | – | –
12 | Cn1ccc(Nc2nc3c(s2)CCCc2n[nH]cc2-3)n1 | – | – | – | 130 | –
13 | c1ccc(Nc2nc3c(s2)CCCc2n[nH]cc2-3)nc1 | – | – | – | 120 | –
14 | Fc1ccc(Nc2nc3c(s2)CCCc2n[nH]cc2-3)nc1 | – | – | – | 170 | –
15 | c1cncc(Nc2nc3c(s2)CCCc2n[nH]cc2-3)c1 | – | – | – | 26 | –
16 | Cc1cc(C)cc(-n2ncc3c(N4CCCC(C)C4)ncnc32)c1 (stereo not given) | – | 4600 | – | 100 | –
17 | COC(=O)c1cccc(Nc2nc3c(s2)CCCc2n[nH]cc2-3)n1 | 1.9 (≈ 0.649 µg/mL) | > 10000 | 0.1 | 5 | –
18 | c1cc(Nc2nc3c(s2)CCCc2[nH]ncc2-3)[nH]n1 | 190 (≈ 51.7 µg/mL) | 3200 | 25 | – | –
19 | Cc1nc2ccccc2nc1N/N=C/c1ccc(O)cc1 | – | – | – | 144 | –
20 | Cc1ccnc(Nc2nc3c(s2)CCCc2[nH]ncc2-3)n1 | 0.6 (≈ 0.179 µg/mL) | 51 | 0.5 | – | –
21 | Cc1ccc(Nc2nc3c(s2)CCCc2n[nH]cc2-3)nn1 | 21 (≈ 6.27 µg/mL) | > 10000 | 31 | 6.3 | –

Row | Compound | solubility kinetic [1] [µM] | EC50 [2] [nM] | Papp [3] [×10⁻⁶ cm/s] | Emax [4] [%] | other results
22 | Cc1cc(Nc2nc3c(s2)CCCc2n[nH]cc2-3)n[nH]1 | – | – | – | 39 | –
23 | Cc1ccc(Nc2nc3c(s2)CCCc2n[nH]cc2-3)nc1 | – | – | – | 28 | –
24 | O=C(Nc1ccccc1)[C@]12C[C@H]1/C(=N\O)c1ccccc1O2 | – | – | – | 120 | –
25 | COc1ccnc(Nc2nc3c(s2)CCCc2[nH]ncc2-3)n1 | 0.6 (≈ 0.189 µg/mL) | 100 | 0.3 | – | –
26 | Cc1cc(C)nc(Nc2nc3c(s2)CCCc2[nH]ncc2-3)c1 | 0.4 (≈ 0.125 µg/mL) | > 10000 | 1.2 | – | –
27 | c1cncc(Nc2nc3c(s2)CCc2n[nH]cc2-3)c1 | – | – | – | 11 | –
28 | Cc1cccc(Nc2nc3c(s2)CCc2[nH]ncc2-3)n1 | 2.9 (≈ 0.822 µg/mL) | 910 | 2 | – | CL [5]: 48 L/min; CL [6]: 400 mL/min
29 | Cc1cccnc1Nc1nc2c(s1)CCCc1[nH]ncc1-2 | 0.2 (≈ 0.0595 µg/mL) | 3400 | 8 | – | –
30 | Cc1cc(C)nc(Nc2nc3c(s2)CCCc2n[nH]cc2-3)c1 | – | – | – | 4 | –
31 | Cc1ccc(Nc2nc3c(s2)CCc2n[nH]cc2-3)nc1 | < 0.1 | > 10000 | 1.9 | 12 | –
32 | Cc1[nH]ncc1-c1nc(Nc2ccccn2)sc1C | – | > 10000 | – | 19 | –
33 | Cc1n[nH]cc1-c1csc(Nc2ccccn2)n1 | – | 56 | – | 79 | –
34 | Cn1ccc(Nc2nc3c(s2)CCCc2[nH]ncc2-3)n1 | 160 (≈ 45.8 µg/mL) | 3000 | 19 | – | –
35 | CCOc1cccc(Nc2nc3c(s2)CCCc2n[nH]cc2-3)n1 | < 0.1 | 290 | < 0.1 | 78 | –
36 | CN(C)c1cccc(Nc2nc3c(s2)CCCc2n[nH]cc2-3)n1 | – | – | – | 150 | –
37 | Clc1cccc(Nc2nc3c(s2)CCCc2n[nH]cc2-3)n1 | – | – | – | 220 | –
38 | Fc1cccc(Nc2nc3c(s2)CCCc2n[nH]cc2-3)n1 | – | – | – | 170 | –
39 | c1cnc(Nc2nc3c(s2)CCCc2n[nH]cc2-3)cn1 | – | – | – | 18 | –
40 | CN(C)c1cccc(Nc2nc3c(s2)CCCc2[nH]ncc2-3)n1 | < 0.1 | 340 | < 0.1 | – | –
41 | Cc1cccnc1Nc1nc2c(s1)CCCc1n[nH]cc1-2 | – | – | – | 84 | –

The next lines start with results.

Row | solubility kinetic [1] [µM] | EC50 [2] [nM] | Papp [3] [×10⁻⁶ cm/s] | Emax [4] [%] | Compound | other results
42 | – | – | – | 210 | Cc1ccnc(Nc2nc3c(s2)CCCc2n[nH]cc2-3)n1 | –
43 | 38 (≈ 12.1 µg/mL) | 1100 | 15.4 | – | Clc1cccc(Nc2nc3c(s2)CCCc2[nH]ncc2-3)n1 | –
44 | 30 (≈ 9.4 µg/mL) | 2700 | 38.8 | 76 | OCc1cccc(Nc2nc3c(s2)CCCc2n[nH]cc2-3)n1 | –
45 | – | – | – | 160 | c1ccc(Nc2nc3c(s2)CCc2n[nH]cc2-3)cc1 | –
46 | – | – | – | 50 | N#Cc1cccc(Nc2nc3c(s2)CCCc2n[nH]cc2-3)n1 | –
47 | – | – | – | 120 | Cc1cccc(Nc2nc3c(s2)CCc2n[nH]cc2-3)n1 | –
48 | 78 (≈ 22.2 µg/mL) | > 10000 | 3.8 | – | c1cnc(Nc2nc3c(s2)CCCc2[nH]ncc2-3)cn1 | –
49 | – | 750 | – | 120 | O=C(Nc1cc(Cl)cc(Cl)c1)[C@H]1CCCC[C@H]1C(=O)O | –
50 | < 0.1 | 4900 | < 0.1 | – | N#Cc1cccc(Nc2nc3c(s2)CCCc2[nH]ncc2-3)n1 | –
51 | 17 (≈ 4.58 µg/mL) | > 10000 | 18.7 | – | c1cncc(Nc2nc3c(s2)CCc2[nH]ncc2-3)c1 | –
52 | < 0.1 | > 10000 | 2.7 | – | Cc1ccc(Nc2nc3c(s2)CCCc2[nH]ncc2-3)nc1 | –
53 | 0.1 (≈ 0.0357 µg/mL) | 390 | 0.1 | 90 | COCCOc1cccc(Nc2nc3c(s2)CCCc2n[nH]cc2-3)n1 | –
54 | 1.8 (≈ 0.512 µg/mL) | 1300 | 41 | 150 | c1cc(Nc2nc3c(s2)CCCc2n[nH]cc2-3)ncn1 | –
55 | < 0.1 | > 10000 | 0.1 | – | c1cc(Nc2nc3c(s2)CCCc2[nH]ncc2-3)nc(N2CCCC2)c1 | –
56 | 0.1 (≈ 0.0297 µg/mL) | > 10000 | 1 | – | Cc1cc(C)nc(Nc2nc3c(s2)CCc2[nH]ncc2-3)c1 | –
57 | – | – | – | 100 | COc1cccc(Nc2nc3c(s2)CCCc2n[nH]cc2-3)n1 | –
58 | – | 13 | – | 100 | Cc1sc(Nc2ccccn2)nc1-c1cn[nH]c1 | –
59 | – | – | – | 150 | c1ccc(Nc2nc3c(s2)CCc2n[nH]cc2-3)nc1 | –
60 | – | – | – | 10 | c1cc(Nc2nc3c(s2)CCc2n[nH]cc2-3)ccn1 | –
61 | 10 (≈ 2.86 µg/mL) | 2400 | 15 | – | Cc1cc(Nc2nc3c(s2)CCCc2[nH]ncc2-3)[nH]n1 | –
62 | 180 (≈ 48.5 µg/mL) | > 10000 | 2.5 | – | c1cc(Nc2nc3c(s2)CCc2[nH]ncc2-3)ccn1 | –
63 | – | – | – | 180 | c1cnc(Nc2nc3c(s2)CCc2n[nH]cc2-3)nc1 | –
64 | 3.8 (≈ 1.08 µg/mL) | > 10000 | 35 | – | c1cncc(Nc2nc3c(s2)CCCc2[nH]ncc2-3)c1 | –
65 | – | – | – | 200 | Cc1cccc(Nc2nc3c(s2)CCCc2n[nH]cc2-3)n1 | –
66 | 20 (≈ 5.41 µg/mL) | 65 | 3.4 | – | c1cnc(Nc2nc3c(s2)CCc2[nH]ncc2-3)nc1 | fraction unbound [7]: 0.036; CL [5]: 4.4 L/min; fraction unbound [8]: 0.105; CL [6]: 42 mL/min
67 | 0.1 (≈ 0.0313 µg/mL) | 650 | 0.1 | – | COc1cccc(Nc2nc3c(s2)CCCc2[nH]ncc2-3)n1 | –
68 | – | – | – | 230 | COc1ccnc(Nc2nc3c(s2)CCCc2n[nH]cc2-3)n1 | –
69 | 9 (≈ 2.55 µg/mL) | > 10000 | 12.4 | 11 | Cc1ccnc(Nc2nc3c(s2)CCc2n[nH]cc2-3)c1 | –
70 | 110 (≈ 32.7 µg/mL) | 140 | 4.9 | – | Cc1cccc(Nc2nc3c(s2)CCCc2[nH]ncc2-3)n1 | –
